Measurements reported in ChEMBL document CHEMBL4725272, “Studies on the stereoselective synthesis and immunosuppressive activity of dihydroartemisinin-O-glycoside derivatives” (Bioorg Med Chem Lett, 2020).

Assays:
[1] = (§1) Inhibition of human CD4+ve Th cell proliferation; assay type: functional, tissue-based
Procedure, shortened: (§2)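 Human T cells, proliferation inhibition measured over a dose series, run in triplicate (n=3). IC50 was taken from dose-response curves fitted by four-parameter non-linear regression.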

[2] = (§3) Inhibition of human CD8+ve […] cell proliferation; assay type: functional, tissue-based; details: CD8-positive T cell; procedure, shortened: as §2
[3] = Immunosuppressive activity in human primary T-cells extracted from PBMC assessed as inhibition of CD3/CD28-induced IFN-gamma recovery in cell culture media incubated for 120 hrs by ELISA relative to control; assay type: functional
[4] = Inhibition of human T cell proliferation relative to control; assay type: functional
CD4+ve Th = assay: as §1; assay type: functional, tissue-based; procedure, shortened: as §2
T cell = assay: Immunosuppressive activity in human primary T-cells extracted form PBMC assessed as inhibition of CD3/CD28-induced IFN-gamma recovery in cell culture media at 2-32 uM incubated for 120 hrs by ELISA; assay type: functional, tissue-based; details: dose microM 2-32, time 120.0 hrs
CD8-positive T cell = assay: as §3; assay type: functional, tissue-based; procedure, shortened: as §2
[5] = Inhibition of B cell (unknown origin) proliferation; assay type: functional, tissue-based
[6] = Inhibition of T cell (unknown origin) proliferation; assay type: functional, tissue-based

## C[C@H]1[C@@H](O[C@H]2OC[C@@H](O)[C@H](O)[C@H]2O)O[C@@H]2O[C@@]3(C)CC[C@H]4[C@H](C)CC[C@@H]1[C@@]24OO3
[1]
  IC50: 10.8 µM
[2]
  IC50: 9.52 µM

## C[C@H]1[C@H](O[C@@H]2O[C@H](CO)[C@@H](O)[C@H](O)[C@@H]2O)O[C@@H]2O[C@@]3(C)CC[C@H]4[C@H](C)CC[C@@H]1[C@@]24OO3
[3]
  inhibition (INH): 98%
[4]
  inhibition (INH): 88%
CD4+ve Th
  inhibition: Dose-dependent effect
[1]
  IC50: 3.49 µM
T cell
  inhibition: Dose-dependent effect
[2]
  IC50: 2.65 µM
CD8-positive T cell
  inhibition: Dose-dependent effect

## C[C@H]1[C@@H](O[C@@H]2O[C@H](CO)[C@@H](O[C@H]3O[C@H](CO)[C@@H](O)[C@H](O)[C@H]3O)[C@H](O)[C@H]2O)O[C@@H]2O[C@@]3(C)CC[C@H]4[C@H](C)CC[C@@H]1[C@@]24OO3
[1]
  IC50: 9.09 µM
[2]
  IC50: 4 µM

## C[C@H]1[C@@H](OCCN)O[C@@H]2O[C@@]3(C)CC[C@H]4[C@H](C)CC[C@@H]1[C@@]24OO3
[5]
  IC50: 2.6 µM
[1]
  IC50: 1.05 µM
[2]
  IC50: 1.36 µM
[6]
  IC50: 1.2 µM

## C[C@H]1[C@@H](O[C@H]2O[C@H](CO)[C@H](O)[C@H](O)[C@H]2O)O[C@@H]2O[C@@]3(C)CC[C@H]4[C@H](C)CC[C@@H]1[C@@]24OO3
[1]
  IC50: 10.4 µM
[2]
  IC50: 8.63 µM

## C[C@H]1[C@@H](O[C@H]2O[C@H](CO)[C@@H](O)[C@H](O)[C@H]2O)O[C@@H]2O[C@@]3(C)CC[C@H]4[C@H](C)CC[C@@H]1[C@@]24OO3
[1]
  IC50: 17.9 µM
[2]
  IC50: 19.4 µM

## C[C@H]1[C@@H](O)O[C@@H]2O[C@@]3(C)CC[C@H]4[C@H](C)CC[C@@H]1[C@@]24OO3 [ARTENIMOL]
[1]
  IC50: 4.03 µM
[2]
  IC50: 5.53 µM

## C[C@H]1[C@@H](O[C@H]2O[C@H](CO)[C@@H](O)[C@H](O)[C@@H]2O)O[C@@H]2O[C@@]3(C)CC[C@H]4[C@H](C)CC[C@@H]1[C@@]24OO3
[1]
  IC50: > 32 µM
[2]
  IC50: > 32 µM

## C[C@H]1[C@H](O[C@H]2O[C@@H](C)[C@H](O)[C@@H](O)[C@H]2O)O[C@@H]2O[C@@]3(C)CC[C@H]4[C@H](C)CC[C@@H]1[C@@]24OO3
CD4+ve Th
  inhibition: Dose-dependent effect
[1]
  IC50: 3.83 µM
T cell
  inhibition: Dose-dependent effect
[2]
  IC50: 3.36 µM
CD8-positive T cell
  inhibition: Dose-dependent effect

## C[C@H]1[C@@H](O[C@H]2OC[C@H](O)[C@H](O)[C@H]2O)O[C@@H]2O[C@@]3(C)CC[C@H]4[C@H](C)CC[C@@H]1[C@@]24OO3
[1]
  IC50: 14.1 µM
[2]
  IC50: 13 µM
